The source made the active and inactive calls. The calls are words filed in the database; no cut-off is given here.
What was measured:
[1] = system: [Chlorella] fusca; test: Antialgal activity against Chlorella fusca at 50 ug/disk; assay type: functional; details: Scenedesmus fuscus; for zone of inhibition at 50 µg/disc: read-out: IZ
In short: (§1)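 Agar diffusion assay: 50 µg of compound applied per filter disk on seeded agar. The read-out is the inhibition zone, measured in mm from the edge of the filter disk.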

[2] = system: Priestia megaterium; test: Antibacterial activity against Bacillus megaterium at 50 ug/disk; assay type: functional; details: for zone of inhibition at 50 µg/disc: read-out: IZ; in short: as §1
[3] = system: Microbotryum violaceum; test: Antifungal activity against Ustilago violacea at 50 ug/disk; assay type: functional; in short: as §1
[4] = system: Fusarium oxysporum; test: Antifungal activity against Fusarium oxysporum at 50 ug/disk; assay type: functional; in short: as §1
[5] = molecular target: Human immunodeficiency virus type 1 reverse transcriptase (Human immunodeficiency virus 1) (UniProt Q72547); test: Inhibition of HIV1 RT
[6] = system: Escherichia coli; test: Antibacterial activity against Escherichia coli at 50 ug/disk; assay type: functional; details: for zone of inhibition at 50 µg/disc: read-out: IZ; in short: as §1
[7] = system: Mycotypha microspora; test: Antifungal activity against Mycotypha microspora at 50 ug/disk; assay type: functional; in short: as §1
[8] = molecular target: Tyrosine-protein kinase Lck (Homo sapiens, UniProt P06239); test: Inhibition of tyrosine kinase p56-lck
[9] = system: Aspergillus pseudoglaucus; test: Antifungal activity against Eurotium repens at 50 ug/disk; assay type: functional; details: for zone of inhibition at 50 µg/disc: read-out: IZ; in short: as §1

Row | SMILES | zone of inhibition at 50 µg/disc [1] [mm] | zone of inhibition at 50 µg/disc [2] [mm] | Activity [3] | Activity [4] | Activity [5] | zone of inhibition at 50 µg/disc [6] [mm] | Activity [7] | IC50 [8] [µM] | Activity [9] | zone of inhibition at 50 µg/disc ([3]; read-out: IZ) [mm] | zone of inhibition at 50 µg/disc ([4]; read-out: IZ) [mm] | zone of inhibition at 50 µg/disc ([7]; read-out: IZ) [mm] | zone of inhibition at 50 µg/disc [9] [mm] | Activity [1] | Activity [2] | Activity [6] | Activity [8]
1 | COc1cc(C)c(O)c(C[C@]2(C)[C@H]3CCC(=C(C)C)[C@@H](CCC(=O)O)[C@]3(C)CC[C@H]2C)c1 [ATOMARIC ACID] | 5 | 1 | inactive | inactive | inactive | 1 | inactive | 208 | inactive | – | – | – | – | – | – | – | –
2 | Clc1ccc(COC(Cn2ccnc2)c2ccc(Cl)cc2Cl)c(Cl)c1 (stereo unspecified) [MICONAZOLE] | 4 | – | – | – | – | – | – | – | – | 32 | 3 | 5 | 20 | – | – | – | –
3 | CC1=CC(=O)C=C(C[C@]2(C)[C@H]3CCC(=C(C)C)[C@@H](CCC(=O)O)[C@]3(C)CC[C@H]2C)C1=O [STYPOQUINONIC ACID] | – | 1 | inactive | inactive | inactive | 1 | inactive | 187 | inactive | – | – | – | – | inactive | – | – | –
4 | CCOC(=O)c1ccccc1C(=O)OCC [DIETHYL PHTHALATE] | 13 | 10 | – | – | – | – | – | – | – | – | – | – | – | – | – | – | –
5 | Cc1cc(O)cc2c1O[C@@]1(C)CC[C@@H]3[C@@]4(C)CC[C@H](O)C(C)(C)[C@@H]4CC[C@@]3(C)[C@@H]1C2 [TAONDIOL] | – | – | – | – | inactive | – | – | – | – | – | – | – | 2 | inactive | inactive | inactive | inactive

Source: ChEMBL document CHEMBL1144062, “A new tyrosine kinase inhibitor from the marine brown alga Stypopodium zonale” (J Nat Prod, 1999)
